What was measured:
[1] = system: Human immunodeficiency virus 1; assay: Antiviral activity against wild type HIV1 infected in human HeLa cells assessed as decrease in viral infection after 72 hrs by beta-galactosidase reporter gene assay; assay type: functional, organism-based; details: Human immunodeficiency virus 1, HeLa
Procedure, shortened: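 HeLa CD4 LTR/β-Gal cells (1 × 10⁴/well, DMEM + 10% FBS) were pretreated with half-log compound dilutions. They were then infected at MOI 0.03 with single-cycle NL4-3 ΔEnv reporter virus pseudotyped with envelope from HEK 293 cotransfection. EC50 was the concentration halving β-galactosidase activity versus infected untreated cells. Values are mean ± SD or representative of three experiments.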

[2] = system: Human immunodeficiency virus 1; assay: Antiviral activity against HIV1 harboring capsid I201V mutant protein infected in human HeLa cells assessed as decrease in viral infection after 72 hrs by beta-galactosidase reporter gene assay; assay type: functional, organism-based; details: Human immunodeficiency virus 1, HeLa
[3] = system: Human immunodeficiency virus 1; assay: Antiviral activity against HIV1 harboring spacer peptide A1V mutant protein infected in human HeLa cells assessed as decrease in viral infection after […] by beta-galactosidase reporter gene assay; assay type: functional, organism-based; details: Human immunodeficiency virus 1, HeLa
Procedure, shortened: (§1)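 MT-2 cells were infected for 2 h with wild-type NL4-3 or recombinant NL4-3 carrying CA I201V or SP1 A1V. They were then cocultured with HeLa CD4 LTR/beta-Gal indicator cells in serially diluted compound. Beta-gal reporter was read after 4 days. EC50s are means ± SD of 3–6 experiments. Fold change is mutant EC50 divided by wild-type EC50.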

[4] = system: Human immunodeficiency virus 1; assay: Selectivity ratio of EC50 for HIV1 harboring capsid I201V mutant protein infected in human HeLa cells to EC50 for wild type HIV1 infected in human HeLa cells; assay type: functional; procedure, shortened: as §1
[5] = system: Human immunodeficiency virus 1; assay: Selectivity ratio of EC50 for HIV1 harboring spacer peptide A1V mutant protein infected in human HeLa cells to EC50 for wild type HIV1 infected in human HeLa cells; assay type: functional; procedure, shortened: as §1
[6] = system: Human immunodeficiency virus 1; assay: Antiviral activity against HIV1 NL4-3 infected in HEK293 cells assessed as decrease in virus production at 2 times EC90 after 72 hrs by beta-galactosidase reporter gene assay; assay type: functional
[7] = system: Human immunodeficiency virus 1; assay: Antiviral activity against HIV1 NL4-3 infected in human HeLa cells assessed as decrease in single-cycle viral infection after 72 hrs by beta-galactosidase reporter gene assay; assay type: functional, organism-based; details: Human immunodeficiency virus 1, NL4-3, HeLa
Procedure, shortened: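 HeLa CD4 LTR/beta-Gal cells (1 × 10⁴/well, DMEM + 10% FBS) were pre-dosed with half-log compound dilutions. They were infected at MOI 0.03 with single-cycle NL4-3 reporter virus made by cotransfecting HEK 293 cells with pNL4-3deltaEnv and an NL4-3 envelope vector. EC50 is from beta-gal reporter activity relative to infected untreated cells, across three experiments.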

SMILES | EC50 [1] | EC50 [2] | EC50 [3] | Ratio EC50 [4] | Ratio EC50 [5] | inhibition (INH) [6] | EC50 [7]
C=C(C)[C@@H]1CC[C@]2(C(=O)O)CC[C@]3(C)[C@H](CC[C@@H]4[C@@]5(C)CC[C@H](OC(=O)CC(C)(C)C(=O)O)C(C)(C)[C@@H]5CC[C@]43C)[C@@H]12 [BEVIRIMAT] | 9 nM | 290 nM | > 1000 nM | 32 | >111 |  | 
O=C1Nc2ccc(Cl)cc2[C@@](C#CC2CC2)(C(F)(F)F)O1 [EFAVIRENZ] |  | 0.6 nM | 1 nM |  |  | 24% | 
Cc1c(O)cccc1C(=O)N[C@@H](CSc1ccccc1)[C@H](O)CN1C[C@H]2CCCC[C@H]2C[C@H]1C(=O)NC(C)(C)C [NELFINAVIR] | 16 nM | 13 nM | 38 nM | 1 | 2 | 76% | > 1000 nM

Reference: ChEMBL document CHEMBL1649302, “New small-molecule inhibitor class targeting human immunodeficiency virus type 1 virion maturation” (Antimicrob Agents Chemother, 2009)
